# From PubChem BioAssay
# Shown are actives, neighbours in structure and some others; about 5.3% of the full set was active somewhere.
# FAK blocker: FAK (human) kinase inhibition; Q05397; biochemical FAK kinase activity assay; inhibition, %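 (tested at 7 µM)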; 0.84% of 97,000 active; AID 727; in the data active = inhibition above about 19%;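 also: 0% = DMSO and 100% = reference compound high control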
# Cav32 inh: blocks human Cav3.2 T-type calcium channel; 4% of 100,000 active; Cav3.2-expressing cells, Fluo-4 calcium fluorescence FDSS; active compounds read low; B-score at 10 µM; O95180;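 active = single-dose well whose peak fluorescence ratio is a statistical outlier from its plate by either plate-standardised score or position-corrected B-score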
# Rev-RRE block: inhibitors of HIV-1 Rev-RRE RNA interaction; P05866; inhibition, % at 8 µM; Rev peptide-RRE RNA binding, FRET; 0.79% of 97,000 active;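 active = inhibition above the screen-wide mean plus 3 SD, cut at about 35% in these data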;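 also: 0% = median DMSO wells and 100% = median Neomycin B control wells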
# Target sequence (P05866 whole entry, looked up): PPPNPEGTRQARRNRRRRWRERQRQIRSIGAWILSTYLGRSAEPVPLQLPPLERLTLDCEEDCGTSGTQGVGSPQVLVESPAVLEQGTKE
#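 Test system – labelled RRE RNA duplex and labelled Rev peptide · Signal – fluorescein-to-Cy5 FRET, 480 nm excitation · Evaluation – % inhibition of FRET ratio versus controls · Benchmarks – DMSO low control, neomycin B high control · Incubation – 5 min RNA-compound premix plus 15 min binding step, 25 °C · Medium – HEPES pH 7.5 salt buffer with EDTA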
# EphB4 antag: EphB4-ephrin-B2 interaction antagonism; P54760; EphB4 LBD / TNYL-RAW-Alexa532 peptide, fluorescence polarization; inhibition, % at 7 µM; 0.15% of 97,000 active; AID 720;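 active = inhibition above the screen-wide mean inhibition plus 3 SD, cut at about 15% in these data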;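 also: 0% = DMSO wells and 100% = excess unlabeled TNYL-RAW peptide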
# PLK1 inh: blocks human PLK1 kinase activity. recombinant PLK1 kinase, TR-FRET peptide phosphorylation. inhibition, % at 10 µM. 0.53% of 97,000 active. AID 619;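 active = inhibition of 50% or more in the single-concentration screen; inactive = inhibition below 50%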;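 also: 0% = DMSO max control and 100% = H-89 dihydrochloride min control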
# Target sequence (P53350 whole entry, looked up): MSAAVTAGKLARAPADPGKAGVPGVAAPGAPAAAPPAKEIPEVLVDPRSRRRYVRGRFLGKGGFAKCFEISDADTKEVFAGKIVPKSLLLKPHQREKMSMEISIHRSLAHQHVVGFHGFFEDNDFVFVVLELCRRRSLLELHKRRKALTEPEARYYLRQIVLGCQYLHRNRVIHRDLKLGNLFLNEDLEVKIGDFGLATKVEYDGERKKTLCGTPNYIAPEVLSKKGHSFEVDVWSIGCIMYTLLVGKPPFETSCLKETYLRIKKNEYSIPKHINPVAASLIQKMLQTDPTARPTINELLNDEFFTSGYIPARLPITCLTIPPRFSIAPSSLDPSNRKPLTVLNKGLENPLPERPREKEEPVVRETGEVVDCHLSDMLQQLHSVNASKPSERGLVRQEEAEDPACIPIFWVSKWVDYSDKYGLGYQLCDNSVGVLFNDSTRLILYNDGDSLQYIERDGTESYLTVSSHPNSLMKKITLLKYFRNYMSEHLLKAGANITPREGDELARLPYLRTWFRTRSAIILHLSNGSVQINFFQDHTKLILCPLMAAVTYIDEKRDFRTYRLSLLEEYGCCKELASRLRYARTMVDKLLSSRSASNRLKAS
# Plk1 PBD FP: blocks phosphopeptide binding to human Plk1 polo box domain; AID 693; P53350; inhibition, %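 (tested at about 20 µM)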; Plk1 PBD phosphopeptide binding, fluorescence polarization; 0.13% of 97,000 active; in the data active = inhibition above about 34%, passing the limit was not always enough
# An asterisk follows results filed as active; · = no result given; [ ] = remark or other dose.
SMILES,FAK blocker,Cav32 inh,Rev-RRE block,EphB4 antag,PLK1 inh,Plk1 PBD FP
CCSCCOC(=O)C1=C(C)NC(=O)NC1c1ccccc1 (centres undefined),4.8,0.307,8.3,6.0,60.6*,14.3
O=C(Nc1ncc(Br)s1)C(Cc1ccccc1)n1cccc1 (centres undefined),-3.5,-4.48*,1.8,-5.6,-8.1,11.7
Cc1ccccc1-c1nc(CS(=O)(=O)CC(=O)N(C)C2CCCCC2)c(C)o1,0.3,-7.3*,4.1,2.0,-5.0,-4.9
CCO[C@H]1OC(C(=O)Nc2ccccc2)=C[C@@H](c2ccc(C(F)(F)F)cc2)[C@@H]1CCCO,·,-2.05,·,·,·,·
CCc1ccc(/C=N/NC(=O)c2cc(-c3ccccc3OC)nc3ccccc23)s1,-2.8,-1.44,-2.0,-2.5,-10.2,-36.1
CC(C(=O)NCC1CCCO1)N(C(=O)c1snc(C(N)=O)c1N)c1ccccc1 (centres undefined),10.6,-1.02,4.7,-3.0,-2.1,7.9
COc1ccc(-n2c(Cc3cccn3C)nnc2SCC(=O)Nc2ccccc2F)cc1,·,-4.45*,·,·,·,·
C(=C\c1ccccc1)/CSc1nnc(-c2cnccn2)n1Cc1ccco1,-1.4,-3.45*,5.5,-8.2,-6.6,-23.7
CCNC(=O)NC(=O)CSc1cccc(C(F)(F)F)c1,·,-1.32,·,·,·,·
COC(=O)c1cc(NC(=O)CC2NC3CCCCC3NC2=O)cc(C(=O)OC)c1 (centres undefined),5.4,0.491,4.9,2.2,-12.1,4.4
N#CC(c1ccc(Cl)cc1)c1ccc2c(C(F)(F)F)cc(C(F)(F)F)nc2n1 (centres undefined),0.9,-2.53,-0.4,0.3,-6.3,32.5
COc1cccc(/C=C2/CN(C)CC3=C2OC(N)=C(C#N)C3c2cccc(OC)c2)c1 (centres undefined),-1.7,-0.682,54.5*,6.8,-6.0,-9.8
CC1(C)Cc2c(C#N)c(NCCCO)nc(-c3ccccc3)c2CO1,1.9,0.0299,4.4,-3.5,66.8*,-5.4
OC(COc1ccc(Cl)cc1)CN1CCCCC1 (centres undefined),-2.7,0.0494,5.1,1.6,-9.5,-18.9
COc1ccc(CCNC(=O)C2CC(c3ccccc3F)=NO2)cc1 (centres undefined),·,-0.721,·,·,·,·
CCOc1ccccc1N1CCN(C(=O)Nc2ccc(F)c(Cl)c2)CC1,-0.3,-4.06*,11.9,-2.3,-1.4,4.5
Fc1ccc(C(CCCn2nnc(-c3cccnc3)n2)c2ccc(F)cc2)cc1,0.0,-4.21*,4.4,-3.2,2.2,2.4
O/N=C1\CCc2cc(Cl)ccc21,4.7,2.45*,8.5,8.1,0.5,-4.7
CC1(C)CC(=O)c2c(nc(SCC(=O)Nc3nsc(-c4ccccc4)n3)c(C#N)c2-c2ccccc2)C1,0.8,-2.36*,8.2,2.6,-9.6,-27.8
O=C1c2cccnc2C(=O)N1Cc1ccc(F)cc1,2.9,0.0885,5.3,3.9,-11.5,-18.2
O=C(COc1ccc2ccccc2c1)NNC(=O)Cc1cccc2ccccc12,1.5,-0.323,0.5,0.4,-15.7,-21.2
Cc1nnc(-c2cnn(C)c2N)n1Cc1ccccc1,-0.8,-5.12*,1.7,4.9,7.5,-7.5
CC(=O)C(=[N+]=[N-])C(=O)NCc1ccccc1,-2.0,-0.221,3.9,3.1,-6.3,39.6
CC1(C)Cc2c(c(-c3ccco3)nc3n[nH]c(N)c23)CO1,11.0,0.178,6.5,4.5,52.3*,-10.5
O=C1CC(N2CCN(C3CCc4ccccc4C3)CC2)C(=O)N1c1ccccc1 (centres undefined),-7.6,-1.02,0.2,-7.0,-4.5,-7.0
SMILES,FAK blocker,Cav32 inh,Rev-RRE block,EphB4 antag,PLK1 inh,Plk1 PBD FP
CCn1c(CSc2nc3ccccc3s2)nc2ccccc21,1.1,-5.67*,19.0,-6.9,-4.2,-21.7
COc1ccc(/C=C2\SC(c3ccc(C)cc3)=NC2=O)cc1OC,-0.1,-1.28,112.8*[fluorescence artefact?],-12.0,-32.6,-73.8
COC(=O)CNC(=O)CN1C(=O)N(c2cccc(Cl)c2)C(N(O)C(=O)Nc2cccc(Cl)c2)C1(C)C (centres undefined),0.5,-4.69*,6.2,-8.8,-14.5,-13.7
COc1ccccc1CNC(=O)c1c(-c2ccccc2)nn(-c2ccccc2)c1C,-1.1,-1.89,6.8,1.0,-8.1,-20.8
c1ccc(C2=Nc3ccccc3SC2c2nc3ccccc3[nH]2)cc1 (centres undefined),-0.6,-0.0202,7.2,7.3,-5.0,-11.4
Cc1cc(C)nc(Sc2nc(Cl)nc(N(c3ccccc3)c3ccccc3)n2)n1,-4.3,3.49,6.7,0.0,-15.2,-13.5
Clc1cccc(Cl)c1/C=N\Nc1nccs1,8.7,-0.871,-3.1,4.8,-3.7,-7.8
CCCOc1ccc(Br)cc1/C=N/O,10.7,-4.87*,2.5,-1.5,2.0,-14.7
Clc1cccc2sc(-c3nnc(-c4ccccc4)o3)c(Cl)c12,-8.5,-0.267,6.0,-3.1,-27.1,11.9
Cc1ccc(CSCC(=O)N/N=C/c2sccc2C)cc1,-2.2,-4.9*,10.5,-1.9,-7.5,-14.8
O=C(/C=C/c1ccccc1)NCCSc1ccc(Cl)cc1,-3.0,-4.25*,9.8,-1.9,2.5,3.2
CC(=O)N1CCC(N(C(=O)Nc2c(F)cccc2F)C(C)C)CC1,-0.9,0.247,9.8,-0.5,-14.2,-1.9
CC(=O)C1=C(C)Nc2ncnn2C1c1cccc(OCc2ccccc2)c1 (centres undefined),-2.7,0.73,5.5,-5.4,50.7*,-7.8
O=C(Cn1c(=O)n(Cc2ccc3c(c2)OCO3)c(=O)c2ccccc21)N1CCCc2ccccc21,1.2,-7.07*,10.8,-2.9,-15.5,-2.0
CCOC(=O)c1c(C)oc2ccc(O)c(CN(C)C)c12,2.8,0.644,-4.0,-2.4,-6.0,-16.5
C[C@H]1CC[C@H]2C(=O)N[C@H](Cc3ccccc3)C(=O)N2[C@@H]1c1ccccc1,·,-0.0893,·,·,·,·
CCOc1ccc(C(=O)NC(Cc2ccccc2)C(=O)OC)cc1 (centres undefined),6.3,-0.141,5.9,1.0,3.4,11.9
Cc1cccc(C)c1-n1c(C)cc(/C=N/NC(N)=S)c1C,0.3,-5.91*,-0.4,2.3,-10.2,15.1
Cc1ccc(N(CCCCN2C(=O)c3ccccc3C2=O)C(=O)c2cccs2)cc1,1.0,-5.82*,8.4,-5.0,-14.5,15.6
Cc1ccc(N2CCN(C(=O)c3ccccc3)CC2)c(C)c1,2.5,-0.987,11.8,-3.0,3.3,10.5
CCCNS(=O)(=O)c1cccc(C(=O)NC2CCCc3ccccc32)c1 (centres undefined),1.5,-0.242,5.2,-0.7,-16.2,-5.7
